In ChEMBL document CHEMBL4325878, “SAR of a new antischistosomal urea carboxylic acid” (Bioorg Med Chem Lett, 2018):
≈ marks a conversion by molar mass, not a printed value. Calls of active or inactive are those of the source. The rule behind the calls is not given here.

How the values were obtained:
[1] = Kinetic solubility of compound in 0.01 M HCL at 10 mg/ml at pH 2 by nephelometry; assay type: physicochemical; details: read-out: Kinetic_solubility
In short: (§1)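 DMSO solutions of compound spiked into pH 6.5 phosphate buffer or 0.01 M HCl (approx. pH 2.0); nephelometry read-out, reported as a solubility concentration range.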

[2] = Kinetic solubility of compound in pH 6.5 phosphate buffer at 10 mg/ml by nephelometry; assay type: physicochemical; details: read-out: Kinetic_solubility; in short: as §1
[3] = Intrinsic clearance in human liver microsomes assessed per mg protein after 60 mins in presence of NADPH; assay type: ADME, Microsome; details: 1 h
In short: (§2)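 In vitro intrinsic clearance determined in human and in mouse liver microsomes. Control incubations run without NADPH co-factor; parameters were not derived where compound was lost in those co-factor-free controls.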

[4] = Intrinsic clearance in mouse liver microsomes assessed per mg protein after 60 mins in presence of NADPH; assay type: ADME, Microsome; details: 1 h; in short: as §2
Schistosoma mansoni [5] = test: Antischistosomal activity against newly transformed Schistosoma mansoni cercariae at 10 uM after 72 hrs by microscopic analysis; assay type: functional, organism-based
In short: (§3)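 Newly transformed schistosomula and cultured adult S. mansoni were exposed in vitro to compound at 10 μM.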

Schistosoma mansoni [6] = test: Antischistosomal activity against adult stage of Schistosoma mansoni cercariae at 10 uM after 72 hrs by microscopic analysis; assay type: functional, organism-based; in short: as §3
L6 = test: Cytotoxicity against rat L6 cells up to 200 uM; assay type: cell-based
In short: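 Growth inhibition of rat L6 myoblasts was used as the host-cell cytotoxicity measure, testing compound at concentrations up to 200 μM.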

Schistosoma mansoni [7] = test: Antischistosomal activity against Schistosoma mansoni cercariae infected in NMRI mouse assessed as worm burden reduction at 100 mg/kg, po administered as single dose on day 49 of post infection and measured on day 21 of post treatment relative to control; assay type: functional; parameters: scale not given: the % may be the effect or the level left
In short: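 Single 100 mg/kg oral dose given to S. mansoni-infected mice; in vivo activity read as worm burden reduction versus an untreated control group, with statistical comparison to control.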

Schistosoma mansoni [8] = test: Antischistosomal activity against adult stage of Schistosoma mansoni cercariae after 72 hrs by microscopic analysis; assay type: functional
Schistosoma mansoni [9] = test: Antischistosomal activity against adult stage of Schistosoma mansoni infected in NMRI nude mouse administered as single oral dose on day 49 of post infection; assay type: functional; details: 1176 h

Compound | solubility kinetic [1] [µg/mL] | solubility kinetic [2] [µg/mL] | microsomal intrinsic clearance [3] [µL/min] | microsomal intrinsic clearance [4] [µL/min] | Activity (Schistosoma mansoni [5]) | Activity (Schistosoma mansoni [6]) | Activity (L6) | Activity (Schistosoma mansoni [7]) [%] | LC50 (Schistosoma mansoni [8]) [nM] | ED50 (Schistosoma mansoni [9]) [mg/kg]
CC(C)(NC(=O)Nc1ccccc1)C(=O)O | > 100 | 50 to 100 (≈ 225 to 450 µM) | < 7 | < 7 | inactive | inactive | Non-Toxic | 20 | – | –
CC(C)(NC(=O)Nc1ccc(F)c(C(F)(F)F)c1)C(=O)O | 25 to 50 (≈ 81.1 to 162 µM) | > 100 | < 7 | < 7 | inactive | inactive | – | – | – | –
O=C(O)CNC(=O)Nc1ccc(F)c(C(F)(F)F)c1 | > 100 | > 100 | < 7 | < 7 | inactive | inactive | Non-Toxic | 49 | – | –
CC(C)(C(=O)O)N1CCCN(c2ccc(F)c(C(F)(F)F)c2)C1=O | > 100 | > 100 | < 7 | < 7 | inactive | inactive | Non-Toxic | 14 | – | –
CC(C)(C(=O)O)N1Cc2cc(F)c(C(F)(F)F)cc2NC1=O | 50 to 100 (≈ 156 to 312 µM) | > 100 | < 7 | < 7 | inactive | inactive | Non-Toxic | 0 | – | –
CCOC(=O)C(C)(C)NC(=O)Nc1ccc(F)c(C(F)(F)F)c1 | 3.1 to 6.3 (≈ 9.22 to 18.7 µM) | 3.1 to 6.3 (≈ 9.22 to 18.7 µM) | – | – | inactive | inactive | Non-Toxic | 70 | – | –
O=C(Nc1ccc(F)c(C(F)(F)F)c1)NC1(C(=O)O)CC1 | > 100 | > 100 | < 7 | < 7 | inactive | inactive | Non-Toxic | 4 | – | –
O=C(C1CCCCC1)N1CC(=O)N2CCc3ccccc3C2C1 (stereo not given) [PRAZIQUANTEL] | – | – | – | – | – | – | – | 15 | 77 | –
CC(C)(CC(=O)Nc1ccc(F)c(C(F)(F)F)c1)C(=O)O | 25 to 50 (≈ 81.4 to 163 µM) | 25 to 50 (≈ 81.4 to 163 µM) | < 7 | < 7 | inactive | inactive | Non-Toxic | 42 | – | –
CC(C)(NC(=O)Cc1ccc(F)c(C(F)(F)F)c1)C(=O)O | 50 to 100 (≈ 163 to 325 µM) | 25 to 50 (≈ 81.4 to 163 µM) | < 7 | < 7 | inactive | inactive | Non-Toxic | 0 | – | –
CC(C)(NC(=O)Nc1ccc(F)c(C(F)(F)F)c1)C(N)=O | 50 to 100 (≈ 163 to 325 µM) | 50 to 100 (≈ 163 to 325 µM) | 19 | 18 | inactive | inactive | Non-Toxic | 38 | – | –
O=C(Nc1ccc(F)c(C(F)(F)F)c1)NC1(C(=O)O)CCC1 | 50 to 100 (≈ 156 to 312 µM) | > 100 | 7 | < 7 | inactive | inactive | Non-Toxic | 21 | – | –
CC(C)(C(=O)O)n1c(=O)[nH]c2cc(C(F)(F)F)c(F)cc21 | 50 to 100 (≈ 163 to 327 µM) | > 100 | < 7 | < 7 | inactive | inactive | Non-Toxic | 0 | – | –
CC1(C)NC(=O)N(c2ccc(F)c(C(F)(F)F)c2)C1=O | – | – | – | – | – | – | – | – | – | 172
